From PubChem BioAssay
Shown are actives, neighbours in structure and some others; about 5.7% of the full set was active somewhere.
CSC inhib: blocks cancer stem cells | cancer stem cell-like cells viability, luminescence | inhibition, % at 7.5 µM | hit rate 1.1% among 300,000; in the data active = inhibition above about 75%; inconclusive = no clear call, values can overlap the other calls; tested in HMLE shEcad cells
Calb FLC: C. albicans growth modulation with fluconazole; C. albicans CaCi-2 (fluconazole-resistant clinical isolate) + fluconazole, Alamar Blue growth, 48 h; growth inhibition, % (concentration not given with the values); hit rate 0.57% among 300,000; AID 1979;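 active = growth inhibition above about 58% in most replicates, limit read from the data, passing the limit was not always enough; inconclusive = exactly half the replicates above a set limit; inactive = most replicates below a set limit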;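 note: all wells also contain fluconazole at 8 µg/ml as a sub-toxic cotreatment; 0% = median of DMSO wells and 100% = median of geldanamycin control wells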
SKKanGAS inh: inhibitors of SKKanGAS S. pyogenes growth in kanamycin (SK-promoter or general growth effect). BacTiter-Glo, 6 h. inhibition, % at 7.5 µM. hit rate 1.3% among 300,000;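 active = mean replicate score, as percent of positive control median, at least 50; inconclusive = mean below 50 but one replicate at or above 50; inactive = mean and every replicate below 50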;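 note: strain carries kanamycin resistance gene driven by streptokinase promoter and grows in 40 µg/ml kanamycin; loss of luminescence reflects streptokinase promoter inhibition or plain growth inhibition; 0% = median of DMSO wells and 100% = positive control at its reference dose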
Beta apoptosis: blocks beta cell apoptosis; INS-1E cytokine-induced death, ATP luminescence, 48 h; percent of positive-control rescue, neutral wells zero; protection from apoptosis, % (test concentration not listed); hit rate 0.8% among 300,000;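 active = Every replicate reaches about 75%, or at least half do and their mean reaches it too, limit read from the data; inconclusive = At least half of replicates reach the limit but their mean does not; inactive = Under half of replicates reach the limit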;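 note: 0% = cytokine-treated negative control wells and 100% = positive control rescue; higher means more ATP so stronger rescue from cytokine killing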
Mdm2 MdmX PPI: disrupts the human Mdm2-MdmX interaction; inhibition, % at 8 µM; SaOS-2 split-luciferase Mdm2/MdmX complementation, luminescence; hit rate 3% among 330,000; O15151+Q00987;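 active = inhibition of at least 50% at 8 µM in the primary screen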
Target sequence (O15151 whole entry, looked up): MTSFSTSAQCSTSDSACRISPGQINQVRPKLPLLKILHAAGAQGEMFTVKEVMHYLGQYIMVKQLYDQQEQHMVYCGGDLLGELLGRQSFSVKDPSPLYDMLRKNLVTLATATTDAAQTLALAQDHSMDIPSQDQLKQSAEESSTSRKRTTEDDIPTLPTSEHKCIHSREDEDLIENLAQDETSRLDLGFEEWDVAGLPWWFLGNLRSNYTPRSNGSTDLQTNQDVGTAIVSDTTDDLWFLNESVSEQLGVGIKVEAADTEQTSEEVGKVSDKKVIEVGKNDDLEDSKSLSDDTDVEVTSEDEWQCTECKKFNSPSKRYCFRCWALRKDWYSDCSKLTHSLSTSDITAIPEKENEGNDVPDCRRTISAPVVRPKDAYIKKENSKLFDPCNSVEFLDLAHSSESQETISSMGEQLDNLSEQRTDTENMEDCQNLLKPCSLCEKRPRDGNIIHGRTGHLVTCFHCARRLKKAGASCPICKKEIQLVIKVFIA
Target sequence (Q00987 whole entry, looked up): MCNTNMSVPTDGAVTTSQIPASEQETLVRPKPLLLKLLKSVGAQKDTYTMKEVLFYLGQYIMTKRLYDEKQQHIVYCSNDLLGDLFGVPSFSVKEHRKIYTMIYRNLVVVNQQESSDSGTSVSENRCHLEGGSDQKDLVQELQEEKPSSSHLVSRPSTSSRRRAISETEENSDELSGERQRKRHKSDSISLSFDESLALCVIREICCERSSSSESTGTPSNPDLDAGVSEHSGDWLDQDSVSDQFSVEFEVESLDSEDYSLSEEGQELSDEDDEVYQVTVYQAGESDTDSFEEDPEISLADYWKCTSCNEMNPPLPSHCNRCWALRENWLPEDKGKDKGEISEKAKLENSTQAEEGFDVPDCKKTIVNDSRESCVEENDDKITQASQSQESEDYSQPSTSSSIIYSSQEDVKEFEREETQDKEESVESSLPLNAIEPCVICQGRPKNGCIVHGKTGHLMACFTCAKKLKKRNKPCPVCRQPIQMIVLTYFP
T cruzi repl: T. cruzi replication inhibition; inhibition, % (test concentration not listed); hit rate 1.4% among 300,000; T. cruzi beta-gal in NIH3T3, luminescence, 90 h;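 active = mean inhibition across valid replicates above about 55%, limit read from the data; inconclusive = mean below that limit but half or more replicates reach it; inactive = mean below it, under half of replicates reach it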;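 note: signal also drops with host cell toxicity which is not excluded here; 0% = plate median of DMSO wells and 100% = zero luminescence signal; higher percent means less beta-gal luminescence so fewer parasites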
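System – NIH/3T3 host cells with β-galactosidase reporter T. cruzi · Doses – single 50 nL compound addition per well in DMSO · Reagent – 5000 T. cruzi trypomastigotes/well · Medium – Low-serum DMEM with 2% FBS · Timing – ≥90 h infection period, 3 h prior cell attachment · Evaluation – parasite load inhibition, % · Technique – GalScreen luminescence, 60 min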
Mdm2-MdmX conf: confirmation of human Mdm2/MdmX interaction inhibitors | shares compounds with Mdm2 MdmX PPI | Mdm2-MdmX binding, luminescent assay | inhibition, % at 8 µM | hit rate 55% among 10,000 | AID 489028; in the data active = inhibition above about 40%
FLuc counter: full-length luciferase inhibition in Mdm2/MdmX counter-screen. shares compounds with Mdm2 MdmX PPI. SaOS-2 full-length luciferase counterscreen, luminescence. inhibition, % at 8 µM. hit rate 77% among 6,200;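 active = mean inhibition at 8 µM reaching about 37%, which flags the compound as non-specific, limit read from the data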;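 note: p53-null SaOS-2 cells with luciferase driven by a doxycycline-inducible promoter; compound on cells about two nights before reading with doxycycline added after day one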
Active calls of the source: *; u = inconclusive; x = no result shown.

SMILES	CSC inhib	Calb FLC	SKKanGAS inh	Beta apoptosis	Mdm2 MdmX PPI	T cruzi repl	Mdm2-MdmX conf	others
Cc1cnc(C(=O)OCC(=O)N2CCN(S(=O)(=O)c3ccc(Cl)cc3)CC2)cn1	-8.1	10.7	0.6	-6.7	14.2	7.3	x
NC(=O)C1CCN(C(=O)c2ccc(Cl)c(S(=O)(=O)N3CCCCCC3)c2)CC1	1.9	x	x	0.3	0.9	x	x
CCOc1ncccc1C(=O)Nc1ccc(OC)c(S(=O)(=O)N2CCOCC2)c1	x	x	x	x	12.3	x	x
COc1cc(-c2noc(C)c2/C=C/c2ccc(OC(C)=O)cc2)cc(OC)c1OC	109.2*	21.0	9.9	15.1	84.3*	35.4	90.3*	FLuc counter=94.0*
COc1ccc(-n2c(C)c([N+](=O)[O-])c3ccc(O)c(CN4CCCCC4)c32)cc1	15.3	u	5.0	2.6	77.3*	7.3	58.4*	FLuc counter=28.9
C/C(=N\NC(=O)c1nnn(-c2nonc2N)c1CN(C)c1ccccc1)c1ccc(O)cc1	10.1	x	-2.4	-7.1	27.9	-8.1	x
COC(=O)C(=Cc1ccc(OCc2ccc([N+](=O)[O-])cc2)c(OC)c1)C(=O)OC	x	6.8	-2.4	-8.8	91.7*	-14.9	8.2
Cc1ccc(Cl)cc1NC1=C/C(=N\S(=O)(=O)c2cccs2)c2ccccc2C1=O	101.4*	41.7	95.0*	110.9*	80.6*	60.6*	99.8*	FLuc counter=52.3*
C/C(=N\NC(=O)COc1ccccc1-c1ccccc1)c1cccnc1	-10.0	9.1	3.8	-1.0	14.1	1.5	x
OCC1(Cc2ccc(F)cc2)CCCN(CCCC(F)(F)F)C1 (configuration not stated)	41.7	4.8	2.0	-0.9	-2.6	3.6	x
Clc1ccc(-n2ncc3c(N4CCCCCC4)ncnc32)cc1	59.3	-2.0	10.8	x	91.3*	-14.0	87.8*	FLuc counter=97.7*
Cc1cc(C)cc(OCC(=O)Nc2ccccc2C(=O)NCc2ccco2)c1	-12.2	-2.7	-3.3	9.7	-0.7	6.6	x
CCCc1cc(=O)oc2cc(OCC(=O)NCCc3ccc(S(N)(=O)=O)cc3)ccc12	-2.9	13.5	-7.9	-1.5	3.0	4.6	x
Cc1sc2ncnc(N/N=C/c3ccc(O)cc3)c2c1C	36.0	-14.4	-1.5	-0.4	2.4	2.8	x
CCCCCCCNC(=O)C1(CC2CC(c3cccc(Br)c3)=NO2)CCNCC1 (configuration not stated)	158.6*	54.4	4.1	x	100.3*	12.4	85.1*	FLuc counter=60.1*
Cc1ccc(C)c(S(=O)(=O)N2CCN(C(=O)Cn3cnc4c3c(=O)n(C)c(=O)n4C)CC2)c1	-8.8	-1.2	22.4	-10.5	15.3	-9.0	x
Cc1ccc(NC(=O)Nc2nc3ccc(S(C)(=O)=O)cc3s2)cc1	x	x	x	x	14.4	x	x
Clc1cccc(CN2CCCCCC2)c1Cl	-9.5	-0.8	3.6	-7.7	10.9	-17.3	x
COC(=O)c1[nH]c2c(c1C)C(=O)CC(c1cc(OC)ccc1OC)C2 (configuration not stated)	55.1	-0.4	3.6	7.6	48.5	3.7	x
O=C(O)c1ccc(Cl)cc1Nc1nc2cc(Cl)ccc2o1	-9.0	5.7	16.9	-4.4	x	-0.3	x
COCCOC(=O)c1[nH]c2c(c1C)C(=O)CC(c1ccccc1)C2 (configuration not stated)	58.9	6.4	6.4	19.2	62.3*	3.8	59.7*	FLuc counter=73.1*
NNc1ccc2c(C(F)(F)F)cc(C(F)(F)F)nc2n1	10.6	11.0	-11.2	-5.7	28.8	-0.4	x
CC1CCN(S(=O)(=O)c2ccc(C(=O)N3CCCC(C(F)(F)F)C3)cc2)CC1 (configuration not stated)	7.8	5.2	4.3	6.6	-4.8	-2.6	x
CCN(CC)CCNc1ncnc2c1sc1nc(N3CCCC3)c3c(c12)CC(C)(C)OC3	19.6	1.5	0.0	2.9	59.0*	60.8*	31.9
Cc1ccc(-c2csc(NC(=O)CSc3nc4ccccc4c(=O)n3CCCN(C)C)n2)cc1	15.1	26.9	22.6	6.3	48.6	28.9	x
SMILES	CSC inhib	Calb FLC	SKKanGAS inh	Beta apoptosis	Mdm2 MdmX PPI	T cruzi repl	Mdm2-MdmX conf	others
COc1cc(/C=C2/CCC/C(=C\c3cc(O)c(OC)c(Cl)c3)C2=O)cc(Cl)c1O	118.7*	8.5	42.9	8.5	95.0*	11.5	80.0*	FLuc counter=51.9*
COc1ccc(-c2oc3ccc(-c4cc(OC)c(OC)c(OC)c4)cc3c2C#Cc2ccccn2)cc1	36.8	x	x	-0.5	85.3*	x	63.9*	FLuc counter=64.0*
Cc1cccc(NC(=S)NCc2ccc(F)cc2)c1C	-17.2	-18.4	1.8	0.1	8.0	3.0	x
Cn1nnc2c[n+](CC(=O)c3ccc4ccccc4c3)cc(Br)c21	5.4	2.8	8.9	-5.1	65.0*	-15.7	32.1	FLuc counter=62.9*
C=CCCc1ccc(C#N)c(SCc2c(C(=O)OCC)c3cc(OC(C)=O)c(Br)cc3n2C)n1	1.4	-20.9	-8.6	109.5*	65.5*	27.8	89.3*	FLuc counter=20.6
O=C(CCNC(=O)C1CCN(S(=O)(=O)c2ccc(F)cc2)CC1)NCc1ccc(Cl)cc1	-2.2	1.8	-4.5	-3.9	2.7	13.3	x
CC(C)CNC(=S)N(CCCN(C)C)Cc1cc2cc3c(cc2[nH]c1=O)OCCO3	-3.6	2.9	0.4	-5.3	25.3	-8.3	x
C=CC[C@@H](CC(=O)N[C@@H](CO)Cc1ccccc1)C(=O)N[C@H](COC(=O)[C@@H](CC=C)Cc1ccc(F)cc1)Cc1ccccc1	-16.7	x	x	-9.2	52.7*	x	35.5	FLuc counter=55.0*
O=C(O)c1ccc(NC2=C/C(=N/S(=O)(=O)c3ccccc3)c3ccccc3C2=O)cc1	x	x	x	x	45.6	x	x
O=C(COc1ccc2ccccc2c1)NNC(=O)C(=O)Nc1ccccc1	4.7	-9.8	16.9	21.4	53.1*	-8.1	60.2*	FLuc counter=99.0*
COc1cccc(C(C[N+](=O)[O-])c2c(C)[nH]n(-c3ccccc3)c2=O)c1 (configuration not stated)	-12.2	-19.7	7.4	6.0	65.2*	-2.3	25.4
CC(=O)Nc1ccc(N(CC(=O)NC2CCCCC2)C(=O)Cn2nnc(-c3ccccc3)n2)cc1	-5.1	0.9	-1.3	-6.5	-0.9	3.9	x
Cc1cc2c(NC(=O)CCCC(=O)O)cccc2nn1	-8.4	1.8	-5.1	-2.9	22.5	-9.8	x
Cn1c(SCC(=O)Nc2cccc(Br)c2)nnc1-c1cc2ccccc2o1	x	11.6	1.2	-2.3	62.7*	-5.3	-18.6
COc1ccc(F)cc1C(=O)C1CCCN(C(=O)CCN2CCCCO2)C1 (configuration not stated)	-10.6	-4.5	-3.3	-2.4	25.9	7.5	x
CN1C(C(=O)Nc2ccc(OC(F)(F)F)cc2)=CC(c2cccs2)=NS1(=O)=O	-4.0	-9.4	9.2	-1.9	58.1*	22.2	32.6	FLuc counter=48.4*
CC1CC(C)CN(S(=O)(=O)N2CCCC(C(=O)NCCc3ccccc3)C2)C1 (configuration not stated)	-4.2	-0.5	14.0	3.1	25.3	14.2	x
